# From PubChem BioAssay AID504383 (The Scripps Research Institute Molecular Screening Center, 2011)
# Several values for one entry are separate records, joined by “and”; a condition that tells them apart may be missing. Identical values can stand only once. Out of some 2,500 compounds screened, about 1,200 (48%) were called active.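 The calls were made as follows: active = mean activation above the low control average plus 3 SD, as set in the primary screen (cut at about 12% in these data); inactive = the rest.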 So high a share suggests a set chosen from earlier hits. This is one part of the list.
# Molecular target: Troponin I, cardiac muscle (Homo sapiens) + Troponin T, cardiac muscle (Homo sapiens) + Troponin C, slow skeletal and cardiac muscles (Homo sapiens) (UniProt P19429+P45379+P63316)
# Assay: cardiac RTF calcium sensitivity activators, confirmation, biochemical, IANBD-TnC fluorescence, triplicate (AID 504383);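 also: 0% = DMSO at 0.472 mM calcium and 100% = DMSO at 2.9 mM calcium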
# Details: IANBD-labeled cardiac RTF, Ca2+ sensitivity fluorescence, at 7.2 µM, stronger effect = higher value, tested at EC20 calcium, 0.472 mM
# Procedure, shortened: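 Test system: labelled regulated thin filament protein complex. Dosing: single nominal compound dose of 7.2 µM. Benchmarks: EC20 and EC100 calcium wells. Read-out basis: fluorescence gain scaled between EC20 and EC100 calcium controls. Probe or stimulus: submaximal calcium at 0.472 mM (EC20). Technique: fluorescence. Times: 15 min compound exposure, 25 °C.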
row,Compound,activation
1,O=C(O)C1=CC2c3ccccc3C1c1ccccc12,11.7% (active)
2,O=[N+]([O-])c1ccc(N2CCCCCC2)c2nonc12,31.9% (active)
3,CCN1C[C@]2(CO)CC[C@H](OC)[C@@]34C5C[C@H]6[C@H](OC)C5[C@](O)(C[C@H]6OC)[C@@H](C(OC)C23)[C@@H]14 (some centres undefined),15.5% (active)
4,CC(C)C[C@H]1C(=O)N2CCC[C@H]2[C@]2(O)O[C@](NC(=O)[C@@H]3C=C4c5cccc6[nH]cc(c56)C[C@H]4N(C)C3)(C(C)C)C(=O)N12,8.78% (inactive)
5,Cc1ccc(C)c(Cn2c(C(=O)O)c(C=O)c3ccccc32)c1,4.27% (inactive)
6,CC(C)n1c(=O)c(C=Nc2cccc([N+](=O)[O-])c2)c(O)n(CCc2ccccc2)c1=O,19.7% (active)
7,Nc1c2c(nc3ccccc13)CCN(Cc1ccccc1)C2,87.8% (active)
8,COc1ccc(N=Nc2c(O)[nH]c(=S)[nH]c2=O)cc1,6.09% (inactive)
9,CN(C)P(=O)(CCl)Nc1ccccc1 (centres undefined),38.8% (active)
10,C#C[C@]1(O)CC[C@H]2[C@@H]3CCC4=Cc5nc6nc7ccccc7n6cc5C[C@]4(C)[C@H]3CC[C@@]21C,6.44% (inactive)
11,COC(=O)[C@H]1C[C@@H]1[C@H](NP(=O)(c1ccccc1)c1ccccc1)c1ccccc1,-0.05% (inactive)
12,CCC1(C)OC(c2ccccc2)=C/C(=C/C=C2C(=O)NC(=O)NC2=O)O1 (centres undefined),32.1% (active)
13,CN1/C(=C\C=C2C(=O)NC(=O)NC2=O)C(C)(C)c2ccccc21,9.74% (inactive)
14,CCOC(=O)C1CCCN(c2ccc([N+](=O)[O-])c3nonc23)C1 (centres undefined),16.5% [scaled from EC20 to saturating calcium] (active)
15,Cc1cc(Cl)nc(N)n1,96.2% (active)
16,CCOC(=O)c1ccccc1C(=O)OCC,4170% (active)
17,CN1CCN(Cc2cn(C)c3ccccc23)CC1CCO (centres undefined),40.5% (active)

row,Compound,activation
1,COC(=O)C1=C(c2cccc(C#N)c2)C[C@@H]2CC[C@H]1N2C(=O)N1CCOCC1,14.3% (active)
2,C=Cn1ccnc1P(=S)(c1nccn1C=C)c1nccn1C=C,23.4% (active)
3,CN1CCC2(CC1)C(C#N)=C(N)NC(S)=C2C#N,6.17% (inactive) and 11.4% (inactive)
4,CCN(CC)C(=O)c1ccc(NC(=O)COc2ccc([N+](=O)[O-])cc2Cl)cc1,4.48% (inactive)
5,CCOP(=O)(Cc1cc(C#N)oc1C)OCC,7.87% (inactive)
6,CC(C)c1ccc(N2C(=O)NC(=O)/C(=C/C=C/c3ccco3)C2=O)cc1,7.28% (inactive)
7,CN1CCN(c2ccc3c(c2)S(=O)(=O)c2ccccc2C3=O)CC1,2.45% (inactive)
8,Nc1ccc2nonc2c1[N+](=O)[O-],6.77% (inactive)
9,CCOC(=O)c1cc(CC)sc1/N=C/c1c(O)[nH]c(=S)[nH]c1=O,8.76% (inactive)
10,O=C1NC(=S)SC1=Cc1ccc(N(CCCl)CCCl)cc1,0.25% (inactive)
11,C[C@]12CCC3C(CC[C@H]4C[C@@H](O)[C@H](O)C[C@]34C)C1CC[C@@H]2O (some centres undefined),24.5% (active)
12,CC1(C)OC(c2ccccc2)=C/C(=C/C=C2C(=O)NC(=O)NC2=O)O1,6.59% (inactive)
13,Cc1cc2c(C(F)(F)F)cc(=O)oc2c2c1NCCC2,79.4% (active)
14,C[C@]12CCC(=O)C=C1CC[C@@H]1[C@@H]2CC[C@]2(C)C(=O)CC[C@@H]12,-0.04% (inactive)
15,CCOCCCn1c(N)c(C(=O)Nc2sc3c(c2C(=O)OC)CCCC3)c2nc3ccccc3nc21,12.7% (active)
16,O=[N+]([O-])c1ccc(N2CCCC2)c2ncccc12,38.3% (active)
17,O=c1cc(C(F)(F)F)c2cc3c4c(c2o1)CCCN4CCC3,67.7% (active)
